Compound activity from PubChem.
Measles CPE: compounds protecting cells from measles virus cytopathic effect, primary screen, measles RdRp inhibitor project, single point, MLSMR library, absorbance. protection (pct of control), % at 4 µM. Measles virus-infected cells, CPE protection. 140,000 tested, 1.5% active. AID 841, 2007; in the data active = protection mostly above about 24%, no sharp cut-off; inactive = mostly below about 26%
Yeast life ext: compounds extending yeast replicative lifespan, primary screen, S. cerevisiae, OD615; S. cerevisiae growth with nicotinamide; deaD strain in restrictive glucose medium; inhibition of the nicotinamide effect, % at 10 µM; 130,000 tested, 0.68% active;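 active = inhibition above a set limit, placed 3 SD over the median of all compounds, cut at about 26% in these data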;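 note: 0% = nicotinamide-treated wells and 100% = cells grown without nicotinamide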
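Material: Modified budding yeast, DeaD strain | Medium: Restrictive glucose medium | Probe or stimulus: 1.5 mM nicotinamide | Dosing: Single dose 10 µM compound, 0.25% DMSO | Times: 48 h at 30 °C | Technique: OD615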
BB579 growth dn: growth inhibitors of yeast BB579 in restrictive medium, primary screen, yeast lifespan-shortening project, S. cerevisiae; OD615, 48 h; inhibition, % at 10 µM; 140,000 tested, 0.51% active;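 active = inhibition above a set limit, 3 SD over the mean compound inhibition, cut at about 44% in these data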
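test system = yeast BB579 (DeaD) | buffer or medium = restrictive CSMM-D medium | doses = single compound dose of 10 µM, 0.25% DMSO final | times = 4 h preincubation and 48 h exposure at 30 °C | technique = culture absorbance at 615 nm | benchmarks = amphotericin B 10 µg/mL, positive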
RAM network inh: inhibitors of the yeast RAM network, primary screen, dse1pr::URA3 reporter, 5-FOA selection; 190,000 tested, 1.8% active; S. cerevisiae dse1pr::URA3 reporter, 5-FOA growth OD615, 2 d; analog-sensitive cbk1-as2 kinase mutant strain; AID 868, 2007; inhibition, % at 50 µM;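 active = inhibition above a set limit, 3 SD over mean compound inhibition, cut at about 8.4% in these data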;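 note: 0% = DMSO-only wells with no growth and 100% = 10 µM 1-NA-PP1 full growth; inhibition rescues growth on 5-FOA so higher OD means more RAM inhibition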
The depositor's hits bear a star; . = no result given. Rows were chosen to be rich in hits. Some 3.6% of all compounds tested hit in one or more screens of this group.

SMILES | Measles CPE | Yeast life ext | BB579 growth dn | RAM network inh
CCN(CC)CCNc1nc(-c2ccco2)c2c(c1C#N)CC(C)(C)OC2 | 15.1 | -25.9 | -36.4 | 1.1
Cc1ccc(CN2CCN(CCCn3cccn3)CC2CCO)cc1 (configuration not stated) | . | . | . | 1.6
CSc1cccc(NC(=O)CCCOc2ccc(Cl)cc2Cl)c1 | 3.0 | -2.3 | -51.2 | 11.1*
Cc1nc2c(-c3ccc(F)cc3)cnn2c2c1CCC2 | . | . | . | 7.8
Cc1cc(Cl)ccc1OCC(=O)NCc1ccncc1 | 47.9* | -3.5 | -14.0 | 1.1
CCOC(=O)c1c(C)oc2c1c(C(c1cccnc1)N1CCCCC1)c(O)c1ccccc12 (configuration not stated) | 9.3 | 50.2* | -35.3 | 1.1
CCC(C)n1c(SCc2ccc([N+](=O)[O-])cc2)nc2ccsc2c1=O (configuration not stated) | 9.2 | 0.8 | -9.6 | 9.6*
CCCCNC(=O)/C(C#N)=c1\s/c(=C\c2ccccc2OC(F)F)c(=O)n1CCCOC | 6.6 | 20.8 | -19.0 | 9.2*
Oc1ccccc1/C=N/n1cnnc1 | 13.8 | -12.8 | 7.1 | 0.4
CCCCn1c(=O)c2c(O)cc(=O)oc2c2ccccc21 | 7.8 | 43.0* | -34.3 | 2.5
NNC(=O)c1cccc(COc2ccc(Br)cc2)c1 | 19.6 | -7.9 | 78.5* | 0.0
CSc1nsc2nc(=O)c(/C=C3\C(C)=Nc4ccc(C)cc43)c(N)n12 | . | . | . | 9.3*
Cn1c(CS/C(N)=N/N=C/c2ccccc2)c(Br)c(=O)n1-c1ccccc1 | 2.3 | 23.2 | -62.3 | 0.3
[N-]=[N+]=CC(=O)C(Cc1ccccc1)N1C(=O)c2ccccc2C1=O (configuration not stated) | 9.5 | 33.6* | -11.9 | 2.4
CCOc1ccc(NC(=O)CNC(=O)c2ccc(OC)c(OC)c2)cc1 | 13.0 | 2.7 | -27.2 | 8.8*
COc1ccc(CCNS(=O)(=O)c2ccc3c(c2)CC(C)N3C(C)=O)cc1OC (configuration not stated) | 37.5* | -3.4 | -3.9 | -0.6
CCn1c(COc2ccc(C)cc2)nnc1SCC(=O)Nc1cc(OC)ccc1OC | 49.1* | -7.5 | -2.8 | 2.6
CC(C)CC(c1nnnn1C1CCCC1)N1CCN(c2ccccc2F)CC1 (configuration not stated) | 41.7* | -19.4 | -0.1 | -1.7
O=C(C1CCCN(CCCc2ccccc2)C1)N1CCCCCC1 (configuration not stated) | 7.8 | 1.8 | -17.1 | 2.6
CCN=C1S/C(=C\c2ccc(N3CCOCC3)cc2C)C(=O)N1CC | 8.2 | 4.8 | -23.4 | 10.5*
CCN1C(=O)/C(=C/c2cccs2)S/C1=N\S(=O)(=O)c1ccc(C)cc1 | 26.9 | -1.2 | -15.4 | 4.9
N#C/C(=N\Nc1ccccc1)C(=N)N1CCOCC1 | 74.0* | -2.3 | -40.6 | 3.4
COc1ccc(C/C(C)=N/NC(=S)Nc2ccccc2)cc1 | 12.2 | -1.6 | -32.4 | 3.5
CCCCc1c(O)nc(SCC(=O)Nc2ccc3c(c2)CCC3)[nH]c1=O | 49.0* | 10.8 | -17.5 | 6.0
CNC(=S)NNC(=O)c1sc2cc(C(F)(F)F)cnc2c1-c1ccccn1 | . | . | . | 8.6*
SMILES | Measles CPE | Yeast life ext | BB579 growth dn | RAM network inh
Nc1c(C(O)(C(F)(F)F)C(F)(F)F)cc(C(O)(C(F)(F)F)C(F)(F)F)c2ccccc12 | 27.8 | . | -31.5 | 2.4
NC(=O)c1sc2nc(-c3ccco3)ccc2c1N | 37.2 | -24.5 | 53.3* | 1.7
COc1nccnc1NS(=O)(=O)c1ccc(NC(=S)NC(=O)/C=C/c2ccc(F)cc2)cc1 | 3.3 | 10.1 | -50.2 | 11.2*
CCOC(=O)c1sc(NC(=O)CSc2nccc(C)n2)c(C#N)c1C | 1.4 | -12.1 | -55.6 | 0.9
OCc1ccnc(Cl)c1 | 4.9 | 1.3 | -24.5 | 1.1
COc1ccc(/C=C/C(=O)c2oc3ccc(F)cc3c2C)cc1 | 18.6 | 5.0 | -40.8 | 10.7*
O=C(On1c(-c2ccccc2)nc2ccccc2c1=O)c1ccco1 | 13.8 | -35.0 | -28.4 | -0.8
CN=c1scc(C)n1/N=C/c1cc(Br)c(O)c(Br)c1 | . | . | . | 10.2*
C=CCn1c(SCC(=O)Nc2ccc(NC(=O)c3ccco3)c(OC)c2)nnc1-c1ccncc1 | 2.0 | -11.0 | -5.0 | 3.1
COC(=O)c1ccccc1NC(=O)c1ccc(COc2cc(C)cc(C)c2)o1 | 20.2 | -3.3 | -33.7 | 11.2*
O=C(Cc1ccccc1)NCCc1cn2ccsc2n1 | 11.9 | 2.4 | 49.3* | 0.3
CCCOc1ccc(/C=N/Nc2ccccc2[N+](=O)[O-])c(O)c1 | 10.9 | -0.5 | -65.7 | 8.1
O=C(COC(=O)Cc1c(Cl)cccc1Cl)Nc1ccc(OC(F)(F)F)cc1 | 19.0 | 3.6 | -24.0 | 3.6
O=C(CSc1nc2ncccc2[nH]1)c1cccc([N+](=O)[O-])c1 | 11.7 | -4.3 | -22.5 | 1.0
Cc1ccc(C(=O)n2nnc3ccccc32)cc1[N+](=O)[O-] | 5.9 | 32.0* | -32.4 | 1.8
C=CCNC(=O)c1onc(CSc2cc(C)ccc2C)c1C(=O)O | 34.5* | -0.6 | -62.0 | 0.6
COc1cccc2cc(C(=O)N3C(C)CCCC3C)c(=O)oc12 (configuration not stated) | 18.6* | . | 12.3 | 0.2
CCOC(=O)c1nnc(-c2ccccc2)nc1NCc1ccc(Cl)cc1 | 8.1 | 13.0 | -27.5 | 10.2*
COc1cccc(/C=N/NC(=O)c2nc(-c3ccccc3)cc(-c3ccccc3)n2)c1 | 6.4 | -1.8 | -23.6 | 2.7
OC(COCc1cccs1)CN1CCN(c2ccccc2Cl)CC1 (configuration not stated) | 19.7 | 6.0 | -41.5 | 0.9
O=C1c2cccnc2C(=O)N1Cc1ccccc1 | 13.6 | 0.8 | 4.4 | 0.7
O=C(Nc1ccccc1)/C(=C1\CCCN1)[N+](=O)[O-] | . | . | . | 1.8
CCC(C)NC(=O)c1cc(CC(C)C)on1 (configuration not stated) | 53.7* | 0.0 | 2.2 | 0.8
CN1CCc2c(n(CC(O)CN3CCN(CCO)CC3)c3ccccc23)C1=O (configuration not stated) | . | . | . | -0.2
O=C1COc2ccc(C(=O)c3ccccc3C(=O)NCc3ccco3)cc2N1 | 4.5 | -9.1 | -19.6 | -0.7
SMILES | Measles CPE | Yeast life ext | BB579 growth dn | RAM network inh
CCNC(=S)N(Cc1ccco1)Cc1cc2cc(OCC)ccc2[nH]c1=O | . | . | . | 9.7*
COc1ccc(C/C(C)=N/NC(=S)Nc2ccc(C)c(C)c2)cc1 | 19.7* | -5.3 | -26.9 | 1.0
CCOC(=O)c1cc(CC)sc1/N=C/C1C(=O)CCCC1=O | . | . | . | 0.5
Cc1cccc2[nH]c(CN(C)C(=O)CC3C(=O)NCCN3CC(C)(C)C)nc12 (configuration not stated) | . | . | . | 0.4
Cc1cc2c(cc1C)/C(=C\C(N)=O)NC(C)(C)C2 | 44.4* | -9.0 | 2.6 | -1.1
Cc1cc(NC(=O)CCCn2cc([N+](=O)[O-])cn2)n(Cc2ccc(F)cc2)n1 | . | . | . | 1.1
COc1ccc(S(=O)(=O)N(C)C)cc1NCC(=O)Nc1cccc(C#N)c1 | . | . | . | 1.7
COc1ccccc1Nc1nc(N)nc(-c2oc3ccccc3c2C)n1 | 3.6 | -0.2 | -55.6 | 9.8*
O=C(NCc1ccc(F)cc1)C1CCCN(C(=O)Nc2ccccc2)C1 (configuration not stated) | 10.5 | -7.4 | -0.6 | -0.7
